ChEMBL document CHEMBL3785069, “Tumour-specific cytotoxicity and structure-activity relationships of novel 1-[3-(2-methoxyethylthio)propionyl]-3,5-bis(benzylidene)-4-piperidones” (Bioorg Med Chem, 2016)

Tested on: not listed separately
Experiment: Cytotoxicity against human HSC4 cells after 48 hrs by MTT assay
Assay type: functional
Settings: HSC-4, 48 h
Summary of the method: (§1)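 Oral carcinoma (HSC-2, HSC-3, HSC-4) and nonmalignant HGF and HPLF cells incubated with graded compound concentrations at 37 °C for 48 h in DMEM plus 10% heat-inactivated FBS. Viability read by MTT. CC50 from duplicate runs, differing by under 10% at each concentration.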

| Compound | CC50 |
| --- | --- |
| COCC[S+]([O-])CCC(=O)N1C/C(=C\c2ccc(F)cc2)C(=O)/C(=C/c2ccc(F)cc2)C1 (centres undefined) | 700 nM |
| COCC[S+](C)CCC(=O)N1C/C(=C\c2ccccc2)C(=O)/C(=C/c2ccccc2)C1.F[B-](F)(F)F (centres undefined) | 1360 nM |
| COCCSCCC(=O)N1C/C(=C\c2ccc(C)cc2)C(=O)/C(=C/c2ccc(C)cc2)C1 | 1200 nM |
| COCCSCCC(=O)N1C/C(=C\c2ccc(F)cc2)C(=O)/C(=C/c2ccc(F)cc2)C1 | 560 nM |
| COCCOCCC(=O)N1C/C(=C\c2ccccc2)C(=O)/C(=C/c2ccccc2)C1 | 1220 nM |
| COCCSCCC(=O)N1C/C(=C\c2ccc(Cl)cc2)C(=O)/C(=C/c2ccc(Cl)cc2)C1 | 810 nM |

Tested on: not listed separately
Experiment: Cytotoxicity against human HSC3 cells after 48 hrs by MTT assay
Assay type: functional
Settings: HSC-3, 48 h
Summary of the method: as §1

| Compound | CC50 |
| --- | --- |
| COCC[S+]([O-])CCC(=O)N1C/C(=C\c2ccc(F)cc2)C(=O)/C(=C/c2ccc(F)cc2)C1 (centres undefined) | 1010 nM |
| COCC[S+](C)CCC(=O)N1C/C(=C\c2ccccc2)C(=O)/C(=C/c2ccccc2)C1.F[B-](F)(F)F (centres undefined) | 1430 nM |
| COCCSCCC(=O)N1C/C(=C\c2ccc(C)cc2)C(=O)/C(=C/c2ccc(C)cc2)C1 | 1700 nM |
| COCCSCCC(=O)N1C/C(=C\c2ccc(F)cc2)C(=O)/C(=C/c2ccc(F)cc2)C1 | 1190 nM |
| COCCOCCC(=O)N1C/C(=C\c2ccccc2)C(=O)/C(=C/c2ccccc2)C1 | 1320 nM |
| COCCSCCC(=O)N1C/C(=C\c2ccc(Cl)cc2)C(=O)/C(=C/c2ccc(Cl)cc2)C1 | 1030 nM |

Tested on: HSC-4
Experiment: Selectivity index, ratio of average CC50 for human HGF and HPLF cells to CC50 for human HSC4 cells
Settings: pooled result: one value given for 2 cell lines, strains, targets or settings

| Compound | Selectivity Index |
| --- | --- |
| COCC[S+]([O-])CCC(=O)N1C/C(=C\c2ccc(F)cc2)C(=O)/C(=C/c2ccc(F)cc2)C1 (centres undefined) | 6.46 |
| COCC[S+](C)CCC(=O)N1C/C(=C\c2ccccc2)C(=O)/C(=C/c2ccccc2)C1.F[B-](F)(F)F (centres undefined) | 6.02 |
| COCCSCCC(=O)N1C/C(=C\c2ccc(C)cc2)C(=O)/C(=C/c2ccc(C)cc2)C1 | 8.12 |
| COCCSCCC(=O)N1C/C(=C\c2ccc(F)cc2)C(=O)/C(=C/c2ccc(F)cc2)C1 | 9.16 |
| COCCOCCC(=O)N1C/C(=C\c2ccccc2)C(=O)/C(=C/c2ccccc2)C1 | 7.41 |
| COCCSCCC(=O)N1C/C(=C\c2ccc(Cl)cc2)C(=O)/C(=C/c2ccc(Cl)cc2)C1 | 6.93 |

Tested on: not listed separately
Experiment: Cytotoxicity against human Molt4/C8 cells after 72 hrs by MTT assay
Assay type: functional, cell-based
Settings: MOLT-4, 72 h
Summary of the method: (§2)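 Leukemic cells exposed to a concentration series of each compound in RPMI 1640 medium at 37 °C, 72 h for Molt4/C8 and CEM, 48 h for L1210.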

| Compound | IC50 |
| --- | --- |
| COCC[S+]([O-])CCC(=O)N1C/C(=C\c2ccc(F)cc2)C(=O)/C(=C/c2ccc(F)cc2)C1 (centres undefined) | 1280 nM |
| COCC[S+](C)CCC(=O)N1C/C(=C\c2ccccc2)C(=O)/C(=C/c2ccccc2)C1.F[B-](F)(F)F (centres undefined) | 1340 nM |
| COCCSCCC(=O)N1C/C(=C\c2ccc(C)cc2)C(=O)/C(=C/c2ccc(C)cc2)C1 | 2660 nM |
| COCCSCCC(=O)N1C/C(=C\c2ccc(F)cc2)C(=O)/C(=C/c2ccc(F)cc2)C1 | 1720 nM |
| COCCOCCC(=O)N1C/C(=C\c2ccccc2)C(=O)/C(=C/c2ccccc2)C1 | 1840 nM |
| COCCSCCC(=O)N1C/C(=C\c2ccc(Cl)cc2)C(=O)/C(=C/c2ccc(Cl)cc2)C1 | 1730 nM |
| COCCS(=O)(=O)CCC(=O)N1C/C(=C\c2ccc(F)cc2)C(=O)/C(=C/c2ccc(F)cc2)C1 | 1120 nM |

Tested on: HSC-2
Experiment: Selectivity index, ratio of average CC50 for human HGF and HPLF cells to CC50 for human HSC2 cells
Settings: pooled result: one value given for 2 cell lines, strains, targets or settings

| Compound | Selectivity Index |
| --- | --- |
| COCC[S+]([O-])CCC(=O)N1C/C(=C\c2ccc(F)cc2)C(=O)/C(=C/c2ccc(F)cc2)C1 (centres undefined) | 6.55 |
| COCC[S+](C)CCC(=O)N1C/C(=C\c2ccccc2)C(=O)/C(=C/c2ccccc2)C1.F[B-](F)(F)F (centres undefined) | 5.24 |
| COCCSCCC(=O)N1C/C(=C\c2ccc(C)cc2)C(=O)/C(=C/c2ccc(C)cc2)C1 | 6.72 |
| COCCSCCC(=O)N1C/C(=C\c2ccc(F)cc2)C(=O)/C(=C/c2ccc(F)cc2)C1 | 6.75 |
| COCCOCCC(=O)N1C/C(=C\c2ccccc2)C(=O)/C(=C/c2ccccc2)C1 | 8.95 |
| COCCSCCC(=O)N1C/C(=C\c2ccc(Cl)cc2)C(=O)/C(=C/c2ccc(Cl)cc2)C1 | 5.15 |

Tested on: CCRF-CEM
Experiment: Cytotoxicity against human CEM cells after 72 hrs by MTT assay
Assay type: functional, cell-based
Settings: not given
Summary of the method: as §2

| Compound | IC50 |
| --- | --- |
| COCC[S+]([O-])CCC(=O)N1C/C(=C\c2ccc(F)cc2)C(=O)/C(=C/c2ccc(F)cc2)C1 (centres undefined) | 830 nM |
| COCC[S+](C)CCC(=O)N1C/C(=C\c2ccccc2)C(=O)/C(=C/c2ccccc2)C1.F[B-](F)(F)F (centres undefined) | 1400 nM |
| COCCSCCC(=O)N1C/C(=C\c2ccc(C)cc2)C(=O)/C(=C/c2ccc(C)cc2)C1 | 1950 nM |
| COCCSCCC(=O)N1C/C(=C\c2ccc(F)cc2)C(=O)/C(=C/c2ccc(F)cc2)C1 | 1600 nM |
| COCCOCCC(=O)N1C/C(=C\c2ccccc2)C(=O)/C(=C/c2ccccc2)C1 | 1760 nM |
| COCCSCCC(=O)N1C/C(=C\c2ccc(Cl)cc2)C(=O)/C(=C/c2ccc(Cl)cc2)C1 | 1240 nM |
| COCCS(=O)(=O)CCC(=O)N1C/C(=C\c2ccc(F)cc2)C(=O)/C(=C/c2ccc(F)cc2)C1 | 610 nM |

Tested on: not listed separately
Experiment: Cytotoxicity against human HPLF cells after 48 hrs by MTT assay
Assay type: cell-based
Settings: not given
Summary of the method: as §1

| Compound | CC50 at 48 h |
| --- | --- |
| COCC[S+]([O-])CCC(=O)N1C/C(=C\c2ccc(F)cc2)C(=O)/C(=C/c2ccc(F)cc2)C1 (centres undefined) | 4210 nM |
| COCC[S+](C)CCC(=O)N1C/C(=C\c2ccccc2)C(=O)/C(=C/c2ccccc2)C1.F[B-](F)(F)F (centres undefined) | 6250 nM |
| COCCSCCC(=O)N1C/C(=C\c2ccc(C)cc2)C(=O)/C(=C/c2ccc(C)cc2)C1 | 9170 nM |
| COCCSCCC(=O)N1C/C(=C\c2ccc(F)cc2)C(=O)/C(=C/c2ccc(F)cc2)C1 | 4990 nM |
| COCCOCCC(=O)N1C/C(=C\c2ccccc2)C(=O)/C(=C/c2ccccc2)C1 | 8840 nM |
| COCCSCCC(=O)N1C/C(=C\c2ccc(Cl)cc2)C(=O)/C(=C/c2ccc(Cl)cc2)C1 | 5970 nM |

Tested on: not listed separately
Experiment: Cytotoxicity against human HGF cells after 48 hrs by MTT assay
Assay type: cell-based
Settings: not given
Summary of the method: as §1

| Compound | CC50 at 48 h |
| --- | --- |
| COCC[S+]([O-])CCC(=O)N1C/C(=C\c2ccc(F)cc2)C(=O)/C(=C/c2ccc(F)cc2)C1 (centres undefined) | 4830 nM |
| COCC[S+](C)CCC(=O)N1C/C(=C\c2ccccc2)C(=O)/C(=C/c2ccccc2)C1.F[B-](F)(F)F (centres undefined) | 10100 nM |
| COCCSCCC(=O)N1C/C(=C\c2ccc(C)cc2)C(=O)/C(=C/c2ccc(C)cc2)C1 | 10300 nM |
| COCCSCCC(=O)N1C/C(=C\c2ccc(F)cc2)C(=O)/C(=C/c2ccc(F)cc2)C1 | 5270 nM |
| COCCOCCC(=O)N1C/C(=C\c2ccccc2)C(=O)/C(=C/c2ccccc2)C1 | 9240 nM |
| COCCSCCC(=O)N1C/C(=C\c2ccc(Cl)cc2)C(=O)/C(=C/c2ccc(Cl)cc2)C1 | 5240 nM |

Tested on: HSC-3
Experiment: Selectivity index, ratio of average CC50 for human HGF and HPLF cells to CC50 for human HSC3 cells
Settings: pooled result: one value given for 2 cell lines, strains, targets or settings

| Compound | Selectivity Index |
| --- | --- |
| COCC[S+]([O-])CCC(=O)N1C/C(=C\c2ccc(F)cc2)C(=O)/C(=C/c2ccc(F)cc2)C1 (centres undefined) | 4.48 |
| COCC[S+](C)CCC(=O)N1C/C(=C\c2ccccc2)C(=O)/C(=C/c2ccccc2)C1.F[B-](F)(F)F (centres undefined) | 5.72 |
| COCCSCCC(=O)N1C/C(=C\c2ccc(C)cc2)C(=O)/C(=C/c2ccc(C)cc2)C1 | 5.73 |
| COCCSCCC(=O)N1C/C(=C\c2ccc(F)cc2)C(=O)/C(=C/c2ccc(F)cc2)C1 | 4.31 |
| COCCOCCC(=O)N1C/C(=C\c2ccccc2)C(=O)/C(=C/c2ccccc2)C1 | 6.85 |
| COCCSCCC(=O)N1C/C(=C\c2ccc(Cl)cc2)C(=O)/C(=C/c2ccc(Cl)cc2)C1 | 5.45 |

Tested on: L1210
Experiment: Cytotoxicity against mouse L1210 cells after 48 hrs by MTT assay
Assay type: functional, cell-based
Settings: L1210, 48 h
Summary of the method: as §2

| Compound | IC50 |
| --- | --- |
| COCC[S+]([O-])CCC(=O)N1C/C(=C\c2ccc(F)cc2)C(=O)/C(=C/c2ccc(F)cc2)C1 (centres undefined) | 3330 nM |
| COCC[S+](C)CCC(=O)N1C/C(=C\c2ccccc2)C(=O)/C(=C/c2ccccc2)C1.F[B-](F)(F)F (centres undefined) | 3450 nM |
| COCCSCCC(=O)N1C/C(=C\c2ccc(C)cc2)C(=O)/C(=C/c2ccc(C)cc2)C1 | 4900 nM |
| COCCSCCC(=O)N1C/C(=C\c2ccc(F)cc2)C(=O)/C(=C/c2ccc(F)cc2)C1 | 5850 nM |
| COCCOCCC(=O)N1C/C(=C\c2ccccc2)C(=O)/C(=C/c2ccccc2)C1 | 6240 nM |
| COCCSCCC(=O)N1C/C(=C\c2ccc(Cl)cc2)C(=O)/C(=C/c2ccc(Cl)cc2)C1 | 3440 nM |
| COCCS(=O)(=O)CCC(=O)N1C/C(=C\c2ccc(F)cc2)C(=O)/C(=C/c2ccc(F)cc2)C1 | 2450 nM |

Tested on: not listed separately
Experiment: Cytotoxicity against human HSC2 cells after 48 hrs by MTT assay
Assay type: functional
Settings: HSC-2, 48 h
Summary of the method: as §1

| Compound | CC50 |
| --- | --- |
| COCC[S+]([O-])CCC(=O)N1C/C(=C\c2ccc(F)cc2)C(=O)/C(=C/c2ccc(F)cc2)C1 (centres undefined) | 690 nM |
| COCC[S+](C)CCC(=O)N1C/C(=C\c2ccccc2)C(=O)/C(=C/c2ccccc2)C1.F[B-](F)(F)F (centres undefined) | 1560 nM |
| COCCSCCC(=O)N1C/C(=C\c2ccc(C)cc2)C(=O)/C(=C/c2ccc(C)cc2)C1 | 1450 nM |
| COCCSCCC(=O)N1C/C(=C\c2ccc(F)cc2)C(=O)/C(=C/c2ccc(F)cc2)C1 | 760 nM |
| COCCOCCC(=O)N1C/C(=C\c2ccccc2)C(=O)/C(=C/c2ccccc2)C1 | 1010 nM |
| COCCSCCC(=O)N1C/C(=C\c2ccc(Cl)cc2)C(=O)/C(=C/c2ccc(Cl)cc2)C1 | 1090 nM |
